Published values gathered from unrelated publications.
Each line is one published result; the experiments were not run side by side. ≈ marks a conversion by molar mass, not a printed value.

O=C(NC(=S)Nc1ccccn1)c1cccs1
IC50 (Leishmania tropica; parasite growth, resazurin; promastigote): 0.79 µM

O=C(O)c1cn(C2CC2)c2cc(N3CCNCC3)c(F)cc2c1=O
MIC (Shigella sonnei; microbial growth; ATCC25931): 0.88 µM (≈ 0.292 µg/mL)

COc1ccc(Cc2[nH]/c(=N/C(=O)C34CC5CC(CC(C5)C3)C4)n(C)c2-c2ccc(OC(=O)c3ccc(C(F)(F)F)cc3)c(OC)c2)cc1
IC50 (Hepatitis B virus; viral replication, inhibitor; HePAD38): 5.22 µM

O=C(NC(=S)Nc1nccs1)c1cccs1
IC50 (Leishmania tropica; parasite growth, resazurin; promastigote): 1.53 µM

CC(=O)N1CCN(c2ccc(OCC3COC(Cn4ccnc4)(c4ccc(Cl)cc4Cl)O3)cc2)CC1 (stereo not shown)
inhibition zone (Saccharomyces cerevisiae; microbial growth, well diffusion; ATCC9763; 500 µg/mL): 20 mm

O=C(NC(=S)Nc1cccc(O)c1)c1ccco1
IC50 (Leishmania tropica; parasite growth, resazurin; promastigote): 0.68 µM

Cc1c(C(N)=O)c(N)n(N)c(=O)c1C#N
inhibition zone (Saccharomyces cerevisiae; microbial growth, well diffusion; ATCC9763; 500 µg/mL): 11 mm

COc1ccc(Cc2[nH]/c(=N/C(=O)C34CC5CC(CC(C5)C3)C4)n(C)c2Cc2ccc(OC)c(OC)c2)cc1
IC50 (Hepatitis B virus; viral replication, inhibitor; HePAD38): 0.24 µM

N#Cc1c(-c2ccc(Cl)cc2Cl)c(C(N)=O)c(N)n(N)c1=O
inhibition zone (Saccharomyces cerevisiae; microbial growth, well diffusion; ATCC9763; 500 µg/mL): 10 mm

COc1ccc(Cc2[nH]/c(=N/C(=O)C34CC5CC(CC(C5)C3)C4)n(C)c2-c2ccc(OC(=O)C3CC3)c(OC)c2)cc1
IC50 (Hepatitis B virus; viral replication, inhibitor; HePAD38): 49.3 µM
